Assay [1] concerns the target T1, Glucosyltransferase-I (Streptococcus mutans serotype c (strain ATCC 700610 / UA159)) (UniProt P08987).
T1 sequence (whole entry): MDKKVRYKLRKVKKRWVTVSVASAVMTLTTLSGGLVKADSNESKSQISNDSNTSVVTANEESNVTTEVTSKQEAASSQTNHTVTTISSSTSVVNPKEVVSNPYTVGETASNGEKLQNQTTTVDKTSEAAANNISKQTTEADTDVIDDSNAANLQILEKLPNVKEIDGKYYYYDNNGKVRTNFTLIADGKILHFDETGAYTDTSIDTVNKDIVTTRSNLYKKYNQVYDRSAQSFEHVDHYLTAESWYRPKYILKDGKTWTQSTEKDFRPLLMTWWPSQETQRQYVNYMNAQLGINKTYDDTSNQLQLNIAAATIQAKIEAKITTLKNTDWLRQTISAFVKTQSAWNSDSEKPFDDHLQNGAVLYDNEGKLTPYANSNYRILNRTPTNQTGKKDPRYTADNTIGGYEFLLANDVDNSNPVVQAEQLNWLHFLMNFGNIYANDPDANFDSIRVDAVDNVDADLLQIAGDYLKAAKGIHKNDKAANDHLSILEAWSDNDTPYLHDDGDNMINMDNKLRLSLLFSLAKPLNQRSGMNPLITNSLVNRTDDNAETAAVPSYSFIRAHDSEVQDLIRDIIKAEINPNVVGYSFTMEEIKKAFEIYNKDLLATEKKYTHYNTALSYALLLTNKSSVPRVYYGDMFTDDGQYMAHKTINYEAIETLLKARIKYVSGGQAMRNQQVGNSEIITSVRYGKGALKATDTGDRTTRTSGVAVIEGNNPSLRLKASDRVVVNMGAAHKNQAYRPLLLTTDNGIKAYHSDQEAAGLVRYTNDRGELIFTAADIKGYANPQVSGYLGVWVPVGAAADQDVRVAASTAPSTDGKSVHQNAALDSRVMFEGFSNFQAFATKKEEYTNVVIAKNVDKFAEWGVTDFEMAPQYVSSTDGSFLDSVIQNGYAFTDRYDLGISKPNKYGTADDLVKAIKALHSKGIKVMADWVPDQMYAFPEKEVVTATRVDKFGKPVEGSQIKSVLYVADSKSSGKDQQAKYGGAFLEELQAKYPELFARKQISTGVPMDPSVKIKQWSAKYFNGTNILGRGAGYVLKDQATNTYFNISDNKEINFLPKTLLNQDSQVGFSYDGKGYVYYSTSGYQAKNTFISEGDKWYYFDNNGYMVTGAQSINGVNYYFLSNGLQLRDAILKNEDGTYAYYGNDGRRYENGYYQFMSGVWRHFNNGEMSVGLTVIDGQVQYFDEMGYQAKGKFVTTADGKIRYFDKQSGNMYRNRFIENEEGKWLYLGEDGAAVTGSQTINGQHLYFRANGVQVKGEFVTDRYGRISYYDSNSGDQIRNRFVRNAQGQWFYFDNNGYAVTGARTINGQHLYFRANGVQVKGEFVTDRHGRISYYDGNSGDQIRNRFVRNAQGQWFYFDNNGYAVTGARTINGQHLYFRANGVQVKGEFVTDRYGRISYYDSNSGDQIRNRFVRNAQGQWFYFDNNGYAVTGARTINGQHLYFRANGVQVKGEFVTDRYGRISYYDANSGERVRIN
The assay is described as follows: Inhibition of Wild-type Streptococcus mutans UA159 glucosyltransferase B at 50 uM by coomassie blue staining based SDS-PAGE method. An outline of the steps: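 Compound (50 µM) added to overnight S. mutans UA159 wild-type cultures; Gtfs collected and concentrated from supernatants, run on SDS-PAGE in duplicate; one gel Coomassie blue stained for protein levels.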

A further assay has as its system Streptococcus mutans. Put plainly: Inhibition of biofilm formation of Streptococcus mutans UA159 after 16 hrs by crystal violet staining based serial dilution method. The assay is classed as functional, organism-based. To be noted: Streptococcus mutans, UA159, 16 h. An outline of the steps: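 S. mutans UA159 co-incubated with compound at various concentrations; biofilm quantified by crystal violet protocol, read at OD562.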

The structures appear in SMILES notation. The source made the active and inactive calls. The calls are words filed in the database; no cut-off is given here.

Regarding `O=C(/C=C/c1ccc(O)cc1O)c1cccc(O)c1` (stereo in doubt; 9a), the inhibition result in assay [1] was “Active”. With `O=C(/C=C/c1cc(O)c(O)cc1O)c1ccccc1O` (stereo in doubt; 18c), the inhibition result in assay [1] is “Active”. Broadly, the IC50 is the midpoint of a concentration-inhibition curve. A higher IC50 goes with a need for much substance. In the case of `O=C(/C=C\c1ccc(O)cc1O)c1ccc(O)cc1`, in the assay with Streptococcus mutans, the half-inhibitory concentration (IC50) turned out to be 77 µM. In assay [1], the inhibition entry is “Active”.

For `O=C(/C=C\c1ccc(O)cc1O)c1cccc(O)c1`, the concentration for half-maximal inhibition (IC50) in the assay with Streptococcus mutans worked out at 44 µM. Moreover, the inhibition entry in assay [1] was “Active”.

Turning to `O=C(/C=C/c1ccc(O)cc1O)c1ccc(O)cc1`, inhibition with Streptococcus mutans was half-maximal at 162 µM (IC50). For the same compound, in assay [1], the inhibition result is “Active”.

The values above are taken from ChEMBL document CHEMBL3822431, “Hydroxychalcone inhibitors of Streptococcus mutans glucosyl transferases and biofilms as potential anticaries agents” (Bioorg Med Chem Lett, 2016).
